Like-named read-outs stand apart in the source and are kept apart here.
Legend:
P. falciparum strain W2 = test: Antiplasmodial proliferation inhibition assay, 384-well, SYBR Green; assay type: cell-based, Plasmodium falciparum
In short: (§1)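 P. falciparum was grown in O+ erythrocytes and tested in serum-free medium with 0.5% Albumax II. Test compound ran as a 12-point half-log series, top final 10 μM, at 0.3% parasitemia and 2.5% hematocrit, 72 h, 37 °C, low-oxygen gas. Saponin/Triton lysis buffer with SYBR Green was added (24 h, 25 °C), then fluorescence read at 485/530 nm. […] EC50 came from logistic fit, with at least duplicate plates.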

[1] = In vivo pharmacokinetics in mice; conditions: mouse, plasma
Plasmodium berghei = Plasmodium berghei mouse survival model; assay type: in vivo, Plasmodium berghei (NMRI mice); conditions: for survival (average lifespan after infection): untreated control 6–7 days
In short: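 Female NMRI mice (20–22 g), three per group, were infected IV on day 0 with 2 × 10^7 P. berghei GFP ANKA-parasitised erythrocytes. Test compound in 75% PEG300/25% D5W was given orally at 10 mL/kg, either once at 24 h or daily at 24, 48 and 72 h. Parasitemia was measured by flow cytometry at 72 h or 96 h, as % reduction versus untreated controls. Survival was followed to day 30, and cure meant parasite-free survival to day 30.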

[2] = Rat full PK / dose escalation PK; assay type: in vivo; conditions: rat PO, 30 mg/kg vs 10 mg/kg
Caco-2 = Caco-2 permeability assay; assay type: in vitro ADME; conditions: for Caco-2 A–B: apical to basolateral; for Caco-2 B–A: basolateral to apical
P. falciparum = test: Antiplasmodial activity as quoted in text; assay type: cell-based, Plasmodium falciparum; conditions: for EC50: Plasmodium falciparum, read-out: antiplasmodial activity EC50; for loss/decrease of potency: relative to parent compound (17: 8-methyl; 32: lactam vs 31); for improvement in potency: on 8,8-dimethyl substitution (33 vs 32; 35 vs 31)
In short: as §1

[3] = Metabolic stability in mouse liver microsomes; assay type: in vitro ADME; conditions: Table 2
Rat snapshot PK = assay type: in vivo
P. falciparum strain 3D7 = test: Antiplasmodial proliferation inhibition assay, 384-well, SYBR Green; assay type: cell-based; conditions: Plasmodium falciparum, 3D7, read-out: P. falciparum strain EC50 3D7
In short: as §1

PAMPA assay = assay type: in vitro ADME; conditions: Table 3
[4] = Caco-2 permeability assay; assay type: in vitro ADME; conditions: human, Caco-2
[5] = read-out: P. falciparum strain EC50 W2, Table 1, means of two experiments, 72 h incubation
[6] = Wistar, rat, plasma, po, 20 mg/kg

2-Amino-1-(3-(4-chloro-3-fluorophenylamino)-2-(4-fluorophenyl)-8,8-dimethyl-5,6-dihydroimidazo[1,2-a]pyrazin-7(8H)-yl)ethanone [Compound 21]
EC50 (P. falciparum strain W2; [5]): 24 ± 1 nM

(S)-2-Amino-1-(3-(4-chloro-3-fluorophenylamino)-2-(4-fluorophenyl)-8-isopropyl-5,6-dihydroimidazo[1,2-a]pyrazin-7(8H)-yl)ethanone [Compound 19]
EC50 (P. falciparum strain W2; [5]): 470 ± 130 nM

(R)-2-Amino-1-(3-(4-chloro-3-fluorophenylamino)-2-(4-fluorophenyl)-8-methyl-5,6-dihydroimidazo[1,2-a]pyrazin-7(8H)-yl)ethanone [Compound 18]
EC50 (P. falciparum strain W2; [5]): 29 ± 3 nM

CC1(C)c2nc(-c3ccc(F)cc3)c(Nc3ccc(F)cc3)n2CCN1C(=O)CN [Compound 22, 2-Amino-1-(2-(4-fluorophenyl)-3-(4-fluorophenylamino)-8,8-dimethyl-5,6-dihydroimidazo[1,2-a]pyrazin-7(8H)-yl)ethanone]
Cmax ([1]; oral, 2 mg/kg): ~75 nM | activity (average parasitemia reduction) (Plasmodium berghei; 1 × 30 mg/kg oral, 30 mg/kg): > 99% | efficacy of substituted vs unsubstituted piperazine core (ED99) (Plasmodium berghei; compound 22 vs compound 1): ~10 fold | increase in AUC [2]: 7 fold | increase in bioavailability [2]: 2 fold | Caco-2 A–B (Caco-2): 1.26 cm/s ×10^6 | Caco-2 B–A (Caco-2): 2.99 cm/s ×10^6

Cc1ccc(Nc2c(-c3ccc(F)cc3)nc3n2CCNC3)cc1 [Compound 31, 2-(4-Fluorophenyl)-N-(p-tolyl)-5,6,7,8-tetrahydroimidazo[1,2-a]pyrazin-3-amine]
EC50 (P. falciparum): 160 to 400 nM | Caco-2 A–B (Caco-2): 8.2 cm/s ×10^6 | Caco-2 B–A (Caco-2): 2.36 cm/s ×10^6

CC1(C)NC(=O)Cn2c1nc(-c1ccc(F)cc1)c2Nc1ccc(Cl)c(F)c1 [Compound 34, 3-(4-Chloro-3-fluorophenylamino)-2-(4-fluorophenyl)-8,8-dimethyl-7,8-dihydro imidazo[1,2-a]pyrazin-6(5H)-one]
AUC(0-t) ([1]; male, Balb/c, iv, 5 mg/kg): 16.5 µM·h | Vd ([1]; male, Balb/c, iv, 5 mg/kg): 2.7 L/kg | clearance ([1]; male, Balb/c, iv, 5 mg/kg): 12.5 mL/min/kg | half-life ([1]; male, Balb/c, iv, 5 mg/kg): 2.8 h | bioavailability ([1]; male, Balb/c, oral, 20 mg/kg): 77% | AUC(0-t) ([1]; male, Balb/c, po, 20 mg/kg): 50.6 µM·h | Cmax ([1]; male, Balb/c, po, 20 mg/kg): 3650 nM | Tmax ([1]; male, Balb/c, po, 20 mg/kg): 1 h | half-life ([1]; male, Balb/c, po, 20 mg/kg): 2.71 h | activity (average parasitemia reduction) (Plasmodium berghei; 1 × 30 mg/kg oral): 47.0% | survival (average lifespan after infection) (Plasmodium berghei; 1 × 30 mg/kg oral): 6.3 days | activity (average parasitemia reduction) (Plasmodium berghei; 1 × 100 mg/kg oral): 97.0% | survival (average lifespan after infection) (Plasmodium berghei; 1 × 100 mg/kg oral): 6.7 days | activity (average parasitemia reduction) (Plasmodium berghei; 3 × 30 mg/kg oral): 66.0% | survival (average lifespan after infection) (Plasmodium berghei; 3 × 30 mg/kg oral): 7.0 days | mouse microsome hepatic extraction ratio [3]: 0.61 | AUC(0–5 h)/dose (Rat snapshot PK; PO, Wistar rat): 5.07 (min·μg/mL)/(mg/kg) | AUC(0-t) (Rat snapshot PK; [6]): 2.1 µM·h | Cmax (Rat snapshot PK; [6]): 504 nM | EC50 (P. falciparum strain 3D7): 36 ± 2 nM | EC50 (P. falciparum strain W2; Plasmodium falciparum, W2, read-out: P. falciparum strain EC50 W2): 65 ± 3 nM | PAMPA, measured as percentage absorbed (PAMPA assay): 97.1% | Papp A→B [4]: 3.22 ×10⁻⁶ cm/s | Papp B→A [4]: 3.35 ×10⁻⁶ cm/s

CC1(C)c2nc(-c3ccc(F)cc3)c(Nc3ccc(F)c(F)c3)n2CCN1C(=O)CN [Compound 24, 2-Amino-1-(3-((3,4-difluorophenyl)amino)-2-(4-fluorophenyl)-8,8-dimethyl-5,6-dihydroimidazo[1,2-a]pyrazin-7(8H)-yl)ethanone]
activity (average parasitemia reduction) (Plasmodium berghei; 1 × 30 mg/kg oral, 30 mg/kg): > 99% | Caco-2 A–B (Caco-2): 0.61 cm/s ×10^6 | Caco-2 B–A (Caco-2): 1.3 cm/s ×10^6

Cc1ccc(Nc2c(-c3ccc(F)cc3)nc3n2CCN(C(=O)C(C)(C)N)C3(C)C)cc1 [Compound 29, 2-Amino-1-(2-(4-fluorophenyl)-8,8-dimethyl-3-(p-tolylamino)-5,6-dihydroimidazo[1,2-a]pyrazin-7(8H)-yl)-2-methylpropan-1-one]
activity (average parasitemia reduction) (Plasmodium berghei; 1 × 30 mg/kg oral, 30 mg/kg): > 99% | survival (average lifespan after infection) (Plasmodium berghei; 3 × 30 mg/kg oral): 18.0 days | in vivo exposure in rat (Rat snapshot PK; oral, rat snapshot PK): did not exhibit any in vivo exposure | Caco-2 A–B (Caco-2): 3.5 cm/s ×10^6 | Caco-2 B–A (Caco-2): 2.37 cm/s ×10^6

(S)-2-Amino-1-(3-(4-chloro-3-fluorophenylamino)-2-(4-fluorophenyl)-8-methyl-5,6-dihydroimidazo[1,2-a]pyrazin-7(8H)-yl)ethanone [Compound 17]
EC50 (P. falciparum strain W2; [5]): 24 ± 1 nM | loss/decrease of potency (P. falciparum): 10 fold

CC(C)(N)C(=O)N1CCn2c(nc(-c3ccc(F)cc3)c2Nc2ccc(F)cc2)C1 [Compound 27, 2-Amino-1-(2-(4-fluorophenyl)-3-((4-fluorophenyl)amino)-5,6-dihydroimidazo[1,2-a]pyrazin-7(8H)-yl)-2-methylpropan-1-one]
Papp A→B [4]: 3.05 ×10⁻⁶ cm/s | Papp B→A [4]: 8.38 ×10⁻⁶ cm/s

(R)-2-Amino-1-(3-(4-chloro-3-fluorophenylamino)-2-(4-fluorophenyl)-8-isopropyl-5,6-dihydroimidazo[1,2-a]pyrazin-7(8H)-yl)ethanone [Compound 20]
EC50 (P. falciparum strain W2; [5]): 202 ± 38 nM

NCC(=O)N1CCn2c(nc(-c3ccc(F)cc3)c2Nc2ccc(F)cc2)C1 [Compound 15]
Papp A→B [4]: 0.7 ×10⁻⁶ cm/s | Papp B→A [4]: 2.55 ×10⁻⁶ cm/s

Cc1ccc(Nc2c(-c3ccc(F)cc3)nc3n2CC(=O)NC3)cc1 [Compound 32, 2-(4-Fluorophenyl)-3-(p-tolylamino)-7,8-dihydroimidazo[1,2-a]pyrazin-6(5H)-one]
loss/decrease of potency (P. falciparum): ~7 fold | Caco-2 A–B (Caco-2): 15 cm/s ×10^6 | Caco-2 B–A (Caco-2): 14.37 cm/s ×10^6

Cc1ccc(Nc2c(-c3ccc(F)cc3)nc3n2CC(=O)NC3(C)C)cc1 [Compound 33, 2-(4-Fluorophenyl)-8,8-dimethyl-3-(p-tolylamino)-7,8-dihydroimidazo[1,2-a]pyrazin-6(5H)-one]
improvement in potency (P. falciparum): 7 fold

CC(C)(N)C(=O)N1CCn2c(nc(-c3ccc(F)cc3)c2Nc2ccc(F)cc2)C1(C)C [Compound 28, 2-Amino-1-(2-(4-fluorophenyl)-3-(4-fluorophenylamino)-8,8-dimethyl-5,6-dihydroimidazo[1,2-a]pyrazin-7(8H)-yl)-2-methylpropan-1-one]
Caco-2 A–B (Caco-2): 1.2 cm/s ×10^6 | Caco-2 B–A (Caco-2): 0.97 cm/s ×10^6

Cc1ccc(Nc2c(-c3ccc(F)cc3)nc3n2CCNC3(C)C)cc1 [Compound 35, 2-(4-Fluorophenyl)-8,8-dimethyl-N-p-tolyl-5,6,7,8-tetrahydroimidazo[1,2-a]pyrazin-3-amine]
EC50 (P. falciparum): ~10 nM | improvement in potency (P. falciparum): ~10 fold | Caco-2 A–B (Caco-2): 15.56 cm/s ×10^6 | Caco-2 B–A (Caco-2): 6.96 cm/s ×10^6

From publication PMC3350218 (Journal of Medicinal Chemistry, 2012)
